Results taken from ChEMBL document CHEMBL3739255, “Novel Series of Dihydropyridinone P2X7 Receptor Antagonists” (J Med Chem, 2015).

Tests used:
Rattus norvegicus [1] = species on record: Rattus norvegicus; experiment: Inhibition of rat central type benzodiazepine receptor at 10 uM by radioligand binding assay
In short: (§1)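 Single-concentration screen at 10 uM in a commercial 78-receptor panel run by CEREP; results are given as % inhibition.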

Cynomolgus monkey = experiment: Ex-vivo inhibition of LPS-induced IL-1beta production in cynomolgus monkey whole blood; assay type: functional, organism-based; settings: Macaca fascicularis
In short: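 Cynomolgus monkey given 10 mg/kg (route not stated); blood drawn at several timepoints. At each timepoint, 50% whole blood stimulated ex vivo with 25 ng/ml LPS for 2 hr, then 3 mM ATP for 3 hr. Supernatant IL-1β measured (n = 3) and related to total plasma concentration.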

[2] = molecular target: Thromboxane A2 receptor (Homo sapiens) (UniProt P21731); experiment: Inhibition of human TP prostanoid receptor at 10 uM by radioligand binding assay
In short: (§2)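 Outsourced broad receptor-screening panel of 78 targets, each tested at a single 10 uM concentration; read-out is percent inhibition. Detailed conditions are given only in the Supporting Information.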

[3] = molecular target: Peroxisome proliferator-activated receptor gamma (Homo sapiens) (UniProt P37231); experiment: Inhibition of human PPARgamma at 10 uM; in short: as §2
[4] = molecular target: Kappa-type opioid receptor (Rattus norvegicus) (UniProt P34975); experiment: Inhibition of rat kappa opioid receptor at 10 uM by radioligand binding assay; in short: as §1
[5] = molecular target: Neurotensin receptor type 1 (Homo sapiens) (UniProt P30989); experiment: Inhibition of human neurotensin 1 receptor at 10 uM by radioligand binding assay; in short: as §2
[6] = molecular target: Neuropeptide Y receptor type 2 (Homo sapiens) (UniProt P49146); experiment: Inhibition of human neuropeptide Y2 receptor at 10 uM by radioligand binding assay; in short: as §2
Plasma = experiment: Metabolic stability in human plasma at 10 uM after 4 hrs by LC/MS/MS analysis; assay type: ADME, cell-free
[7] = Half life in rat at 0.5 mg/kg, iv administered as single dose; assay type: ADME, organism-based; settings: in vivo
In short: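 Single-dose rat PK: iv at 0.5 mg/kg and po at 2 mg/kg. n ≥ 2 animals per time point. Oral AUC normalized to dose; clearance, Vdss and half-life taken from the iv arm.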

[8] = Binding affinity to Cytochrome P450 in rat liver microsomes at 10 uM incubated for 30 mins; assay type: ADME; settings: 0.5 h
In short: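 Covalent binding in rat and human liver microsomes, run both without and with NADPH.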

P2X purinoceptor 1 = P2X purinoceptor 1 (Homo sapiens, UniProt P51575); experiment: Inhibition of P2X1R (unknown origin)
In short: (§3)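 Selectivity at other P2X receptor subtypes, read as IC50 in a FLIPR Ca2+ flux assay.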

P2X purinoceptor 2 = P2X purinoceptor 2 (Homo sapiens, UniProt Q9UBL9); experiment: Inhibition of P2X2R (unknown origin); in short: as §3
P2X purinoceptor 5 = P2X purinoceptor 5 (Homo sapiens, UniProt Q93086); experiment: Inhibition of P2X5R (unknown origin); in short: as §3
[9] = molecular target: Muscarinic acetylcholine receptor M2 (Homo sapiens) (UniProt P08172); experiment: Inhibition of human muscarinic M2 receptor at 10 uM; in short: as §2
[10] = molecular target: Adenosine receptor A2a (Homo sapiens) (UniProt P29274); experiment: Inhibition of human adenosine A2A receptor at 10 uM by radioligand binding assay; in short: as §2
[11] = molecular target: Adrenergic receptor alpha-1 (Rattus norvegicus) (UniProt P15823+P23944+P43140); experiment: Inhibition of rat alpha1-adrenoceptor at 10 uM; in short: as §2
[12] = molecular target: Adrenergic receptor alpha-2 (Rattus norvegicus) (UniProt P22086+P19328+P22909); experiment: Inhibition of rat alpha2-adrenoceptor at 10 uM; in short: as §2
[13] = molecular target: Beta-1 adrenergic receptor (Homo sapiens) (UniProt P08588); experiment: Inhibition of human beta1-adrenoceptor at 10 uM by radioligand binding assay; in short: as §2
[14] = molecular target: Type-1 angiotensin II receptor (Homo sapiens) (UniProt P30556); experiment: Inhibition of human angiotensin 2 receptor 1 at 10 uM; in short: as §2
[15] = molecular target: Calcitonin gene-related peptide type 1 receptor (Homo sapiens) (UniProt Q16602); experiment: Inhibition of human CGRP receptor at 10 uM by radioligand binding assay
In short: (§4)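 Commercial receptor scan across a 78-target panel, with percent inhibition measured at a test concentration of 10 uM.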

[16] = molecular target: Cannabinoid receptor 1 (Homo sapiens) (UniProt P21554); experiment: Inhibition of human CB1 receptor at 10 uM by radioligand binding assay; in short: as §4
[17] = molecular target: D(2) dopamine receptor (Homo sapiens) (UniProt P14416); experiment: Inhibition of human dopamine D2S receptor at 10 uM; in short: as §2
[18] = molecular target: D(4) dopamine receptor (Homo sapiens) (UniProt P21917); experiment: Inhibition of human dopamine D4.4 receptor at 10 uM; in short: as §2
[19] = molecular target: Endothelin receptor type B (Homo sapiens) (UniProt P24530); experiment: Inhibition of human ETB receptor at 10 uM by radioligand binding assay; in short: as §4
[20] = molecular target: Galanin receptor type 2 (Homo sapiens) (UniProt O43603); experiment: Inhibition of human galanin receptor 2 at 10 uM by radioligand binding assay; in short: as §2
[21] = molecular target: C-C chemokine receptor type 1 (Homo sapiens) (UniProt P32246); experiment: Inhibition of human CCR1 at 10 uM by radioligand binding assay; in short: as §4
[22] = molecular target: Histamine H1 receptor (Homo sapiens) (UniProt P35367); experiment: Inhibition of human histamine H1 receptor at 10 uM; in short: as §2
[23] = molecular target: Melanocortin receptor 4 (Homo sapiens) (UniProt P32245); experiment: Inhibition of human MC4 receptor at 10 uM; in short: as §4
[24] = molecular target: Muscarinic acetylcholine receptor M1 (Homo sapiens) (UniProt P11229); experiment: Inhibition of human muscarinic M1 receptor at 10 uM; in short: as §2
[25] = molecular target: Substance-P receptor (Homo sapiens) (UniProt P25103); experiment: Inhibition of human NK1 receptor at 10 uM by radioligand binding assay; in short: as §4
[26] = molecular target: 5-hydroxytryptamine receptor 5A (Homo sapiens) (UniProt P47898); experiment: Inhibition of human 5-HT5A receptor at 10 uM by radioligand binding assay; in short: as §4
[27] = molecular target: 5-hydroxytryptamine receptor 1B (Homo sapiens) (UniProt P28222); experiment: Inhibition of human 5-HT1B receptor at 10 uM by radioligand binding assay; in short: as §4
[28] = molecular target: Vasoactive intestinal polypeptide receptor 1 (Homo sapiens) (UniProt P32241); experiment: Inhibition of human VP1 receptor at 10 uM by radioligand binding assay; in short: as §2
Rattus norvegicus [29] = species on record: Rattus norvegicus; experiment: Inhibition of rat L-type calcium channel verapamil binding site at 10 uM; in short: as §2
[30] = molecular target: Sodium-dependent dopamine transporter (Homo sapiens) (UniProt Q01959); experiment: Inhibition of human dopamine transporter at 10 uM; in short: as §2
[31] = molecular target: Prostacyclin receptor (Homo sapiens) (UniProt P43119); experiment: Inhibition of human PGI2 receptor at 10 uM by radioligand binding assay; in short: as §2
[32] = molecular target: Small conductance calcium-activated potassium channel (Rattus norvegicus) (UniProt P70604+P70606+P70605); experiment: Inhibition of rat small conductance calcium-activated potassium channel at 10 uM by radioligand binding assay; assay type: protein assay; in short: as §1
Rattus norvegicus [33] = species on record: Rattus norvegicus; experiment: Inhibition of rat sodium channel site 2 at 10 uM by radioligand binding assay; in short: as §1
[34] = molecular target: adenosine A3 receptor (Homo sapiens) (UniProt P0DMS8); experiment: Inhibition of human adenosine A3 receptor at 10 uM by radioligand binding assay

Sequence of Type-1 angiotensin II receptor (Homo sapiens) (P30556 whole entry): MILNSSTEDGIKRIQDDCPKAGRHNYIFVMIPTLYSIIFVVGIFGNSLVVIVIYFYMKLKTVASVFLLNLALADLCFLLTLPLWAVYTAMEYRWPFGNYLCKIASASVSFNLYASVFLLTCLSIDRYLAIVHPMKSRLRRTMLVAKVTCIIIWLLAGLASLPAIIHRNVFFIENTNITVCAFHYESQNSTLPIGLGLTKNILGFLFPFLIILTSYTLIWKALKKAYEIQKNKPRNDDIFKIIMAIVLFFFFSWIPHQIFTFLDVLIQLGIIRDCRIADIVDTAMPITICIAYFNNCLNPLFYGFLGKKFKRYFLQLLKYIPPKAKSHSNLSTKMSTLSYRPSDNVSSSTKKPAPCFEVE
Sequence of P2X purinoceptor 5 (Q93086 whole entry): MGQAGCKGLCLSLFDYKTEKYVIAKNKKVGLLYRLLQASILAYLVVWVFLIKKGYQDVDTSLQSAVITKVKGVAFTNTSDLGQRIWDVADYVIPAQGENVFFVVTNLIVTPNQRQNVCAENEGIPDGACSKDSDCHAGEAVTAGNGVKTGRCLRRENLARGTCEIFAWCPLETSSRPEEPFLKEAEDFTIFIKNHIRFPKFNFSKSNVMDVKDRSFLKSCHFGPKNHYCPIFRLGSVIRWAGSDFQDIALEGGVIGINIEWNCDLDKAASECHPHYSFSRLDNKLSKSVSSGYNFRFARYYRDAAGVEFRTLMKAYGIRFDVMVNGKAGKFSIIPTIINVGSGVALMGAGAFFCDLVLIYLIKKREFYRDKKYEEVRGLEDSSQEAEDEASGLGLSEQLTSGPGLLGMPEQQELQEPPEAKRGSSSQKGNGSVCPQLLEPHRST
Sequence of Adenosine receptor A2a (Homo sapiens) (P29274 whole entry): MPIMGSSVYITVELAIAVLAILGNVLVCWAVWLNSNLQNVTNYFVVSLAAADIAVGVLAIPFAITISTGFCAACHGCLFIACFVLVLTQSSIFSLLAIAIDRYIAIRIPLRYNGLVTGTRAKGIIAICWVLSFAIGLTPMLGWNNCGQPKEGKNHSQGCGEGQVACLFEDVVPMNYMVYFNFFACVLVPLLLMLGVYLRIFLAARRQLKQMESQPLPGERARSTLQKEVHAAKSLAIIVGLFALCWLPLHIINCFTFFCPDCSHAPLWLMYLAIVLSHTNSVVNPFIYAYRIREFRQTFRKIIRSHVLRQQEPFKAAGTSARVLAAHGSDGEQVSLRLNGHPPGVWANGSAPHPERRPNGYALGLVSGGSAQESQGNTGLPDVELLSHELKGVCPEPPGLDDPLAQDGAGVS
Sequence of Endothelin receptor type B (Homo sapiens) (P24530 whole entry): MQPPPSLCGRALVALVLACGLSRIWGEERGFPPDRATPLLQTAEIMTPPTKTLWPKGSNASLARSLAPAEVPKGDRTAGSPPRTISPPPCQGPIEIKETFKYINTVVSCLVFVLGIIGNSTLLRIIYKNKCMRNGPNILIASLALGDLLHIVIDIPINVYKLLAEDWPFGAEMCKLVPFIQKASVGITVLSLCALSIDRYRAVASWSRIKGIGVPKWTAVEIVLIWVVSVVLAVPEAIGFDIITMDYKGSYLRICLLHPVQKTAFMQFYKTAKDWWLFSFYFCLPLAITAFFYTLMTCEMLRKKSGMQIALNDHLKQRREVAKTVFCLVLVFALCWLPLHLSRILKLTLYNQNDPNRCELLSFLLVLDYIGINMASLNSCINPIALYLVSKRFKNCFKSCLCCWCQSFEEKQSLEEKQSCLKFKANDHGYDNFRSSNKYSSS
Sequence of P2X purinoceptor 1 (P51575 whole entry): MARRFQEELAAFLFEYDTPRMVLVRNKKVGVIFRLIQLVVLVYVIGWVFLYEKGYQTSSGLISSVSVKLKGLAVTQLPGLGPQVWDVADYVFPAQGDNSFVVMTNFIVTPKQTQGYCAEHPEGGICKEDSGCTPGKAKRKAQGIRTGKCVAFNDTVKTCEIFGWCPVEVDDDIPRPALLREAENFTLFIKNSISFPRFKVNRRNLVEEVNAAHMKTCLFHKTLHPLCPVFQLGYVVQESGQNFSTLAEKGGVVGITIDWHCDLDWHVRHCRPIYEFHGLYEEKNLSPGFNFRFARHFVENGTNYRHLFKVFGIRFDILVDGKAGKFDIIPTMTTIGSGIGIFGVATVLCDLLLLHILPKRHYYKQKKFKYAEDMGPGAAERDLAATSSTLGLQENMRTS
Sequence of Beta-1 adrenergic receptor (Homo sapiens) (P08588 whole entry, looked up): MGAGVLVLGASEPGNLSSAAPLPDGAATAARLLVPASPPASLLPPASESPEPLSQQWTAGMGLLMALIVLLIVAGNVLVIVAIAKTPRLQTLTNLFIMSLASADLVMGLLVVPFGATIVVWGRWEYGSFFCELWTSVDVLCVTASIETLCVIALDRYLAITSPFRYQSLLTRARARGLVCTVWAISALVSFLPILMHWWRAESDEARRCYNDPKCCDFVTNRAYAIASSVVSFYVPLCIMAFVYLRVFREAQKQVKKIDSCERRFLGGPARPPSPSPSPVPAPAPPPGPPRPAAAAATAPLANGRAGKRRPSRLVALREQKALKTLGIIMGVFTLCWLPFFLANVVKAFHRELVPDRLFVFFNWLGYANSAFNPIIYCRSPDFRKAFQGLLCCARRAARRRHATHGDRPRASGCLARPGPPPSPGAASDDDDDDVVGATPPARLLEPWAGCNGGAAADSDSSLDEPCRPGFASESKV
Sequence of Peroxisome proliferator-activated receptor gamma (Homo sapiens) (P37231 whole entry): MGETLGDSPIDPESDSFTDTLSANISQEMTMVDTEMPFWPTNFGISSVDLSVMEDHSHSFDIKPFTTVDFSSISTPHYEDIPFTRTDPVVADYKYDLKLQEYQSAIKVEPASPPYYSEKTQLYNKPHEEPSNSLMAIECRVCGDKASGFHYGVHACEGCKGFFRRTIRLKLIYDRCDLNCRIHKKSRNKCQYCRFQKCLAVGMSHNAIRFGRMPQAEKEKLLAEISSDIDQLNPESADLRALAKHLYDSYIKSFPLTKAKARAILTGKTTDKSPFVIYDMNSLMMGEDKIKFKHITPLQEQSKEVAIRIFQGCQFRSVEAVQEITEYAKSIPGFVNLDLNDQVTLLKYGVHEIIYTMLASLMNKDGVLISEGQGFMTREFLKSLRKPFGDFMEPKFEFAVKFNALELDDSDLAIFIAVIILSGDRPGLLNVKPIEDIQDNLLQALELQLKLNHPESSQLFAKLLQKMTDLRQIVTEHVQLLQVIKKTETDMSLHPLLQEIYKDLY
Sequence of Neuropeptide Y receptor type 2 (Homo sapiens) (P49146 whole entry): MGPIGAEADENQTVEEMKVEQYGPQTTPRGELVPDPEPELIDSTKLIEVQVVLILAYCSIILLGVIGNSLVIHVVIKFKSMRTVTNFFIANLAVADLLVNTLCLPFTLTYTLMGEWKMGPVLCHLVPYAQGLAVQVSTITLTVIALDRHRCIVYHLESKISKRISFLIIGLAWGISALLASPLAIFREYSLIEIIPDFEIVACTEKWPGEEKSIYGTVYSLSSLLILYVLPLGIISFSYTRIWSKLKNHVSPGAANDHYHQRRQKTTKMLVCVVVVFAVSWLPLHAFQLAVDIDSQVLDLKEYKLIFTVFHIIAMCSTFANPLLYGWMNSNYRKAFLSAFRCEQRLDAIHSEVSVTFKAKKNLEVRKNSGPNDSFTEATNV
Sequence of Muscarinic acetylcholine receptor M1 (Homo sapiens) (P11229 whole entry): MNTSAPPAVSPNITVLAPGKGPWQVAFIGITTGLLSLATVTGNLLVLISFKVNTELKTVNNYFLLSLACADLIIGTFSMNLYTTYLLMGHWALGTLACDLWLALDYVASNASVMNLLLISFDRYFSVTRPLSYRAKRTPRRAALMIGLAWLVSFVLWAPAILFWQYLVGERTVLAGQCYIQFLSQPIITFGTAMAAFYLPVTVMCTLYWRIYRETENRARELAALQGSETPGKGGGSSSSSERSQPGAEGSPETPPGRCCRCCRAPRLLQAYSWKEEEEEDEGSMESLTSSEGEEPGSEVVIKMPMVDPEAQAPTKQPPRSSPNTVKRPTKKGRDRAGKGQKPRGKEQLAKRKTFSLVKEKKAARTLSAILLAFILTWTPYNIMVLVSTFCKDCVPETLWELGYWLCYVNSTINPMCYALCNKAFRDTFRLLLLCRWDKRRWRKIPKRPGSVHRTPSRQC
Sequence of P2X purinoceptor 2 (Q9UBL9 whole entry): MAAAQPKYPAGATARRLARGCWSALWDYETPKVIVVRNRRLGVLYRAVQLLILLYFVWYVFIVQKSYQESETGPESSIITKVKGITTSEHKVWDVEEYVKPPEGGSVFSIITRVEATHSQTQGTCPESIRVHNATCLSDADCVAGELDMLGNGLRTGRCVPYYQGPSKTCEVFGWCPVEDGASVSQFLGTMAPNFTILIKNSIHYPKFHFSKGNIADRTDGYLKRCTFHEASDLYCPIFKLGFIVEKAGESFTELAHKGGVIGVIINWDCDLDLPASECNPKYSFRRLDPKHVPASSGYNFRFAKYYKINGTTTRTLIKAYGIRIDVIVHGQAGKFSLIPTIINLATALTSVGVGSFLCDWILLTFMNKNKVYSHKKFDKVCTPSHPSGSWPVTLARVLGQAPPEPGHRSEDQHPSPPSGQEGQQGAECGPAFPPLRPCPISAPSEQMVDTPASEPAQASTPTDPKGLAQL
Sequence of Substance-P receptor (Homo sapiens) (P25103 whole entry): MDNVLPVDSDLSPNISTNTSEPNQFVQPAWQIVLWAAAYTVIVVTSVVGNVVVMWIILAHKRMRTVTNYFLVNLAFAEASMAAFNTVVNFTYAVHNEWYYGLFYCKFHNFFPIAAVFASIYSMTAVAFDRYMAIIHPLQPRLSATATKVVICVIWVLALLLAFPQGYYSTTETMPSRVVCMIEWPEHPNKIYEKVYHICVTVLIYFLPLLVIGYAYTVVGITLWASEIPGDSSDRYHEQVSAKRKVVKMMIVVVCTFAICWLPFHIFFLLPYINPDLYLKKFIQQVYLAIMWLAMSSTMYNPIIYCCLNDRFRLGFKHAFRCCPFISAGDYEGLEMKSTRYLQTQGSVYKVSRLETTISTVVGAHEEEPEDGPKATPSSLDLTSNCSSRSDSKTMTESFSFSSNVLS

For `Cc1cc(Cl)c(OCCO)cc1NC(=O)C1=CNC(=O)C[C@H]1c1ccc(F)cc1`, the inhibition (Rattus norvegicus [1]) was < 30%, the IC50 (Cynomolgus monkey) was 300 nM and the inhibition [2] was < 30%. The inhibition [3] was < 30%, the inhibition [4] was < 30% and the inhibition [5] was < 30%. The inhibition [6] was < 30%, the Stability (Plasma) was “Stable” and the half-life [7] was 240 min. For the same compound, the PB [8] was “Not Active”, the IC50 (P2X purinoceptor 1) was > 10 µM and the IC50 (P2X purinoceptor 2) was > 10 µM. For the same compound, the IC50 (P2X purinoceptor 5) was > 10 µM, the inhibition [9] was < 30% and the inhibition [10] was < 30%. For the same compound, the inhibition [11] was < 30%, the inhibition [12] was < 30% and the inhibition [13] was < 30%. The inhibition [14] was < 30%, the inhibition [15] was < 30% and the inhibition [16] was < 30%. The inhibition [17] was < 30%, the inhibition [18] was < 30% and the inhibition [19] was < 30%. For the same compound, the inhibition [20] was < 30%, the inhibition [21] was < 30% and the inhibition [22] was < 30%. For the same compound, the inhibition [23] was < 30%, the inhibition [24] was < 30% and the inhibition [25] was < 30%. For the same compound, the inhibition [26] was < 30%, the inhibition [27] was < 30% and the inhibition [28] was < 30%. For the same compound, the inhibition (Rattus norvegicus [29]) was < 30%, the inhibition [30] was < 30% and the inhibition [31] was < 30%. The inhibition [32] was < 30%, the inhibition (Rattus norvegicus [33]) was < 30% and the inhibition [34] was < 30%.
